Source: ChEMBL document CHEMBL1687826, “Flow cytometry as a tool to determine the effects of cell wall-active antibiotics on vancomycin-susceptible and -resistant Enterococcus faecalis strains” (Antimicrob Agents Chemother, 2011)
Calls of active or inactive are those of the source. The rule behind the calls is not given here.

Columns and labels:
Enterococcus faecalis [1] = assay: Antibacterial activity against vancomycin-susceptible Enterococcus faecalis JH2-2 assessed as increase in cell size at 0.25 times MIC after 30 to 90 mins by flow cytometric analysis relative to control; assay type: functional, organism-based
Procedure, shortened: (§1)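 10^5 CFU/ml exponential cells in BHI, 37°C, exposed to 0.25× or 1× MIC (daptomycin with 50 μg/ml free Ca2+) for 30, 60, 90 min, then diluted to ca. 10^4 CFU/ml in PBS. Flow cytometry forward scatter, log amplifiers, 5,000 events; % increase in size versus untreated control, triplicate, mean ± SD; Kruskal-Wallis then Mann-Whitney.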

Enterococcus faecalis [2] = assay: Antibacterial activity against […] Enterococcus faecalis BM4275 assessed as membrane potential/size ratio at 0.25 to 1 times MIC after 1 hr […]; assay type: functional, organism-based
Enterococcus faecalis [3] = assay: Antibacterial activity against vancomycin-susceptible Enterococcus faecalis JH2-2 assessed as increase in cell size at 1 times MIC after 30 to 90 mins by flow cytometric analysis relative to control; assay type: functional, organism-based
Procedure, shortened: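 Exponentially growing cells at 10^5 CFU/ml in BHI broth at 37°C were exposed to 0.25× or 1× MIC and sampled at 30, 60 and 90 min. Untreated controls were run alongside. Cells were diluted to ca. 10^4 CFU/ml in PBS and gated on log forward scatter for 5,000 events. Runs were in triplicate, reported as mean % size increase versus control.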

Enterococcus faecalis [4] = assay: Antibacterial activity against vancomycin-susceptible Enterococcus faecalis JH2-2 using BHI broth by macrodilution method; assay type: functional
Procedure, shortened: (§2)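 Macrodilution per CLSI in BHI broth at 37°C, with 50 μg/ml free Ca2+ for daptomycin; MIC read as lowest concentration with no growth after 1 day.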

Enterococcus faecalis [5] = assay: Antibacterial activity against vancomycin-susceptible Enterococcus faecalis JH2-2 assessed as decrease in bacterial count at 4 times MIC after 180 mins using BHI broth; assay type: functional, organism-based
Procedure, shortened: (§3)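 Exponential-phase suspension (10^5 CFU/ml) in BHI, 37°C, exposed to 4× MIC for 180 min alongside antibiotic-free control; daptomycin medium carried 50 μg/ml free Ca2+. Survivors counted on BHI agar; value is mean difference in log10 CFU/ml with versus without antibiotic, 4 independent experiments, mean ± SD.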

Enterococcus faecalis [6] = assay: Antibacterial activity against […] Enterococcus faecalis BM4316 assessed as decrease in bacterial count at 4 times MIC after 180 mins using BHI broth; assay type: functional, organism-based; procedure, shortened: as §3
Enterococcus faecalis [7] = assay: Antibacterial activity against […] Enterococcus faecalis BM4316 assessed as dismorphic bacterial chains at 1 times MIC after 1 hr by confocal microscopy
Enterococcus faecalis [8] = assay: Drug uptake in vancomycin[…]-type Enterococcus faecalis BM4275 assessed as red-fluorescent bacteria at 1 times MIC after 1 hr by confocal microscopy
Enterococcus faecalis [9] = assay: Antibacterial activity against […] Enterococcus faecalis BM4275 assessed as dismorphic bacterial chains at 1 times MIC after 1 hr by confocal microscopy
Enterococcus faecalis [10] = assay: Antibacterial activity against […] Enterococcus faecalis BM4316 using BHI broth by macrodilution method; assay type: functional; procedure, shortened: as §2
Enterococcus faecalis [11] = assay: Drug uptake in vancomycin[…]-type Enterococcus faecalis BM4316 assessed as red-fluorescent bacteria at 1 times MIC after 1 hr by confocal microscopy
Enterococcus faecalis [12] = assay: Antibacterial activity against […] Enterococcus faecalis BM4275 using BHI broth by macrodilution method; assay type: functional; procedure, shortened: as §2
Enterococcus faecalis [13] = assay: Antibacterial activity against […] Enterococcus faecalis BM4275 assessed as decrease in bacterial count at 4 times MIC after 180 mins using BHI broth; assay type: functional, organism-based; procedure, shortened: as §3
Enterococcus faecalis [14] = assay: Antibacterial activity against vancomycin-susceptible Enterococcus faecalis JH2-2 assessed as dismorphic bacterial chains at 1 times MIC after 1 hr using BacLight Live/Dead kit by confocal microscopy
Enterococcus faecalis [15] = assay: Antibacterial activity against […] Enterococcus faecalis BM4316 assessed as membrane potential/size ratio at 0.25 to 1 times MIC after 1 hr […]; assay type: functional, organism-based
Enterococcus faecalis [16] = assay: Antibacterial activity against vancomycin-susceptible Enterococcus faecalis JH2-2 assessed as membrane potential/size ratio at 0.25 to 1 times MIC after 1 hr by flow cytometry
Enterococcus faecalis [17] = assay: Drug uptake in vancomycin-susceptible Enterococcus faecalis JH2-2 assessed as red-fluorescent bacteria at 1 times MIC after 1 hr by confocal microscopy
Enterococcus faecalis [18] = assay: Antibacterial activity against […] Enterococcus faecalis BM4316 assessed as increase in cell size at 1 times MIC after 30 to 90 mins by flow cytometric analysis relative to control; assay type: functional, organism-based; procedure, shortened: as §1
Enterococcus faecalis [19] = assay: Antibacterial activity against […] Enterococcus faecalis BM4275 assessed as change in CFU count at 1 times MIC after 30 to 90 mins; assay type: functional, organism-based
Procedure, shortened: (§4)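 Exponentially growing cells, 10^5 CFU/ml in BHI at 37°C, exposed to 1× MIC antibiotic (daptomycin medium with 50 μg/ml free Ca2+) for 30, 60 and 90 min; viable counts by enumeration on BHI agar.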

Enterococcus faecalis [20] = assay: Antibacterial activity against […] Enterococcus faecalis BM4275 assessed as increase in cell size at 0.25 times MIC after 30 to 90 mins by flow cytometric analysis relative to control; assay type: functional, organism-based; procedure, shortened: as §1
Enterococcus faecalis [21] = assay: Antibacterial activity against […] Enterococcus faecalis BM4275 assessed as increase in cell size at 1 times MIC after 30 to 90 mins by flow cytometric analysis relative to control; assay type: functional, organism-based; procedure, shortened: as §1
Enterococcus faecalis [22] = assay: Antibacterial activity against vancomycin-susceptible Enterococcus faecalis JH2-2 assessed as change in CFU count at 1 times MIC after 30 to 90 mins; assay type: functional, organism-based; procedure, shortened: as §4
Enterococcus faecalis [23] = assay: Antibacterial activity against […] Enterococcus faecalis BM4316 assessed as change in CFU count at 1 times MIC after 30 to 90 mins; assay type: functional, organism-based; procedure, shortened: as §4
Staphylococcus aureus = assay: Antibacterial activity against Staphylococcus aureus ATCC 29213 assessed as cells with altered cell wall morphology at 8 times MIC after 60 mins; assay type: functional
Enterococcus faecalis [24] = assay: Antibacterial activity against […] Enterococcus faecalis BM4316 assessed as increase in cell size at 0.25 times MIC after 30 to 90 mins by flow cytometric analysis relative to control; assay type: functional, organism-based; procedure, shortened: as §1

CN[C@H](CC(C)C)C(=O)N[C@H]1C(=O)N[C@@H](CC(N)=O)C(=O)N[C@H]2C(=O)N[C@H]3C(=O)N[C@H](C(=O)N[C@H](C(=O)O)c4cc(O)cc(O)c4-c4cc3ccc4O)[C@H](O)c3ccc(c(Cl)c3)Oc3cc2cc(c3O[C@@H]2O[C@H](CO)[C@@H](O)[C@H](O)[C@H]2O[C@H]2C[C@](C)(N)[C@H](O)[C@H](C)O2)Oc2ccc(cc2Cl)[C@H]1O [VANCOMYCIN]
Activity (Enterococcus faecalis [1]): Active | Activity (Enterococcus faecalis [2]): inactive | Activity (Enterococcus faecalis [3]): Active | Activity (Enterococcus faecalis [4]): 4 µg/mL | Activity (Enterococcus faecalis [5]): Active | Activity (Enterococcus faecalis [6]): Active | Activity (Enterococcus faecalis [7]): inactive | Drug uptake (Enterococcus faecalis [8]): Active | Activity (Enterococcus faecalis [9]): inactive | Activity (Enterococcus faecalis [10]): 512 µg/mL | Drug uptake (Enterococcus faecalis [11]): Active | Activity (Enterococcus faecalis [12]): 256 µg/mL | Activity (Enterococcus faecalis [13]): Active | Activity (Enterococcus faecalis [14]): inactive | Activity (Enterococcus faecalis [15]): inactive | Activity (Enterococcus faecalis [16]): inactive | Drug uptake (Enterococcus faecalis [17]): Active

CCCCCCCCCC(=O)N[C@@H](Cc1c[nH]c2ccccc12)C(=O)N[C@H](CC(N)=O)C(=O)N[C@@H](CC(=O)O)C(=O)N[C@@H]1C(=O)NCC(=O)N[C@@H](CCCN)C(=O)N[C@@H](CC(=O)O)C(=O)N[C@H](C)C(=O)N[C@@H](CC(=O)O)C(=O)NCC(=O)N[C@H](CO)C(=O)N[C@@H]([C@H](C)CC(=O)O)C(=O)N[C@@H](CC(=O)c2ccccc2N)C(=O)O[C@@H]1C
Activity (Enterococcus faecalis [1]): Active | Activity (Enterococcus faecalis [2]): inactive | Activity (Enterococcus faecalis [3]): Active | Activity (Enterococcus faecalis [18]): Active | Activity (Enterococcus faecalis [19]): Active | Activity (Enterococcus faecalis [20]): Active | Activity (Enterococcus faecalis [4]): 2 µg/mL | Activity (Enterococcus faecalis [5]): Active | Activity (Enterococcus faecalis [6]): Active | Activity (Enterococcus faecalis [7]): Active | Activity (Enterococcus faecalis [21]): Active | Activity (Enterococcus faecalis [22]): Active | Drug uptake (Enterococcus faecalis [8]): Active | Activity (Enterococcus faecalis [9]): Active | Activity (Enterococcus faecalis [10]): 2 µg/mL | Drug uptake (Enterococcus faecalis [11]): Active | Activity (Enterococcus faecalis [12]): 2 µg/mL | Activity (Enterococcus faecalis [23]): Active | Activity (Staphylococcus aureus): >90% | Activity (Enterococcus faecalis [24]): Active | Activity (Enterococcus faecalis [13]): Active | Activity (Enterococcus faecalis [14]): Active | Activity (Enterococcus faecalis [15]): inactive | Activity (Enterococcus faecalis [16]): inactive | Drug uptake (Enterococcus faecalis [17]): Active

CN[C@H](CC(C)C)C(=O)N[C@H]1C(=O)N[C@@H](CC(N)=O)C(=O)N[C@H]2C(=O)N[C@H]3C(=O)N[C@H](C(=O)N[C@H](C(=O)O)c4cc(O)cc(O)c4-c4cc3ccc4O)[C@H](O)c3ccc(c(Cl)c3)Oc3cc2cc(c3O[C@@H]2O[C@H](CO)[C@@H](O)[C@H](O)[C@H]2O[C@H]2C[C@](C)(NCCCCNc3cc(C(F)(F)F)nc4cc(Cl)ccc34)[C@H](O)[C@H](C)O2)Oc2ccc(cc2Cl)[C@H]1O [listing 1 of 2 here]
Activity (Enterococcus faecalis [4]): 0.5 µg/mL | Activity (Enterococcus faecalis [10]): 4 µg/mL | Activity (Enterococcus faecalis [12]): 2 µg/mL

CN[C@H](CC(C)C)C(=O)N[C@H]1C(=O)N[C@@H](CC(N)=O)C(=O)N[C@H]2C(=O)N[C@H]3C(=O)N[C@H](C(=O)N[C@@H](C(=O)O)c4cc(O)cc(O)c4-c4cc3ccc4O)[C@H](O)c3ccc(c(Cl)c3)Oc3cc2cc(c3O[C@@H]2O[C@H](CO)[C@@H](O)[C@H](O)[C@H]2O[C@H]2C[C@](C)(NCCCCNc3cc(C(F)(F)F)nc4cc(Cl)ccc34)[C@H](O)[C@H](C)O2)Oc2ccc(cc2Cl)[C@H]1O
Activity (Enterococcus faecalis [1]): Active | Activity (Enterococcus faecalis [2]): inactive | Activity (Enterococcus faecalis [5]): Active | Activity (Enterococcus faecalis [6]): Active | Activity (Enterococcus faecalis [7]): inactive | Activity (Enterococcus faecalis [9]): inactive | Activity (Enterococcus faecalis [24]): Active | Activity (Enterococcus faecalis [13]): Active | Activity (Enterococcus faecalis [14]): inactive | Activity (Enterococcus faecalis [15]): inactive | Activity (Enterococcus faecalis [16]): inactive

CN[C@H](CC(C)C)C(=O)N[C@H]1C(=O)N[C@@H](CC(N)=O)C(=O)N[C@H]2C(=O)N[C@H]3C(=O)N[C@H](C(=O)N[C@H](C(=O)O)c4cc(O)cc(O)c4-c4cc3ccc4O)[C@H](O)c3ccc(c(Cl)c3)Oc3cc2cc(c3O[C@@H]2O[C@H](CO)[C@@H](O)[C@H](O)[C@H]2O[C@H]2C[C@](C)(NCCCCNc3cc(C(F)(F)F)nc4cc(Cl)ccc34)[C@H](O)[C@H](C)O2)Oc2ccc(cc2Cl)[C@H]1O [listing 2 of 2 here]
Drug uptake (Enterococcus faecalis [8]): Active | Drug uptake (Enterococcus faecalis [11]): Active | Drug uptake (Enterococcus faecalis [17]): Active

CCCCCCCCCCNCCN[C@@]1(C)C[C@H](O[C@H]2[C@H](Oc3c4cc5cc3Oc3ccc(cc3Cl)[C@@H](O)[C@@H](NC(=O)[C@@H](CC(C)C)NC)C(=O)N[C@@H](CC(N)=O)C(=O)N[C@H]5C(=O)N[C@H]3C(=O)N[C@H](C(=O)N[C@H](C(=O)O)c5cc(O)c(CNCP(=O)(O)O)c(O)c5-c5cc3ccc5O)[C@H](O)c3ccc(c(Cl)c3)O4)O[C@H](CO)[C@@H](O)[C@@H]2O)O[C@@H](C)[C@H]1O [TELAVANCIN]
Activity (Enterococcus faecalis [1]): Active | Activity (Enterococcus faecalis [2]): inactive | Activity (Enterococcus faecalis [20]): Active | Activity (Enterococcus faecalis [4]): 1 µg/mL | Activity (Enterococcus faecalis [5]): Active | Activity (Enterococcus faecalis [6]): Active | Activity (Enterococcus faecalis [7]): inactive | Drug uptake (Enterococcus faecalis [8]): Active | Activity (Enterococcus faecalis [9]): inactive | Activity (Enterococcus faecalis [10]): 4 µg/mL | Drug uptake (Enterococcus faecalis [11]): Active | Activity (Enterococcus faecalis [12]): 1 µg/mL | Activity (Enterococcus faecalis [24]): Active | Activity (Enterococcus faecalis [13]): Active | Activity (Enterococcus faecalis [14]): inactive | Activity (Enterococcus faecalis [15]): inactive | Activity (Enterococcus faecalis [16]): inactive | Drug uptake (Enterococcus faecalis [17]): Active
